# Data from ChEMBL document CHEMBL1926521, “Arylcyanoacrylamides as inhibitors of the Dengue and West Nile virus proteases” (Bioorg Med Chem, 2011).
# The source made the active and inactive calls. The rule behind the calls is not given here.
# Legend:
# West Nile virus = assay: Inhibition of West Nile virus NS2B-NS3 protease expressed in Escherichia coli BL21 lambda (DE3) using Abz-GLKRGG-3-(NO2)Y as substrate at 50 uM preincubated for 15 mins before substrate addition measured up to 15 mins by spectrofluorimetry
# In short: (§1)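 Single-concentration screen against His-tagged NS2B-NS3 protease (Ni²⁺-affinity purified from E. coli). Enzyme was 100 nM for Dengue or 150 nM for West Nile. Inhibitor at 50 µM was preincubated 15 min with enzyme, then internally quenched FRET substrate (final 50 µM) was added. Read at ex 320/em 405 nm for 15 min. Rate taken as RFU/s; % inhibition is the mean of triplicates.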
# Prothrombin = Prothrombin (Homo sapiens, UniProt P00734); assay: Inhibition of human thrombin using Boc-VPR-AMC as substrate at 25 uM preincubated for 15 mins before substrate addition measured up to 10 mins by spectrofluorimetry
# Dengue virus = assay: Inhibition of Dengue virus NS2B-NS3 protease expressed in Escherichia coli BL21 lambda (DE3) using Abz-NleKRRS-3-(NO2)Y as substrate at 50 uM preincubated for 15 mins before substrate addition measured up to 15 mins by spectrofluorimetry; in short: as §1
Compound,inhibition (West Nile virus),inhibition (Prothrombin),inhibition (Dengue virus)
CC(C)c1ccc(/C=C(\C#N)C(=O)NC2CC2)cc1,22.2%,17.9%,18.2%
N#C/C(=C\c1ccncc1)C(N)=O,inactive,inactive,inactive
CC(=O)Oc1ccc(/C=C(\C#N)C(N)=O)cc1,28.8%,24.4%,43.1%
N#CC(Cc1c[nH]c2ccccc12)C(N)=O (stereo not given),inactive,inactive,inactive
COc1ccc(/C=C(\C#N)C(N)=O)cc1OC,22%,20%,19.2%
CC(C)c1ccc(/C=C(\C#N)C(=O)NCc2ccccn2)cc1,39.5%,11.6%,24.9%
N#C/C(=C\c1ccc(N2CCOCC2)cc1)C(N)=O,35.3%,19.2%,28.2%
N#Cc1n[nH]nc1-c1ccccc1,11.2%,inactive,inactive
CC(C)/C(=C(/C#N)C(N)=O)c1ccccc1,inactive,16.7%,inactive
C/C(=C(/C#N)C(N)=O)c1ccc(O)cc1,21.9%,inactive,16.8%
N#C/C(=C\c1ccc(CO)cc1)C(N)=O,21.7%,8.7%,22.1%
CN1CCN(C(=O)/C(C#N)=C/c2ccc(O)cc2)CC1,35.1%,20.8%,35.4%
N#C/C(=C\c1ccc([N+](=O)[O-])cc1)C(N)=O,10.5%,inactive,inactive
CN(C)c1ccc(/C=C(\C#N)C(N)=O)cc1,46%,21.6%,35.1%
COc1cc(/C=C(\C#N)C(N)=O)cc(I)c1O,43.8%,23%,30.5%
CN(C)c1ccc(/C=C(\C#N)C(=O)NCc2ccccn2)cc1,21.3%,inactive,25.3%
N#C/C(=C\c1ccc(C#N)cc1)C(N)=O,20%,10.6%,13.3%
CN(C)c1ccc(/C=C/CC(C#N)C(=O)NC2CC2)cc1 (stereo not given),37%,6.7%,9%
C/C(=C\c1ccccc1)CC(C#N)C(N)=O (stereo not given),inactive,inactive,inactive
CCC/C(=C(\C#N)C(N)=O)c1ccccc1,16%,6.9%,7.6%
N#CC(Cc1ccc(N2CCOCC2)cc1)C(N)=O (stereo not given),7.9%,inactive,inactive
Cc1ccc(/C=C(\C#N)C(N)=O)cc1,22.8%,inactive,32.2%
N#C/C(=C\c1sccc1Br)C(N)=O,19.3%,10.1%,18.4%
N#C/C(=C\c1ccc(N2CCNCC2)cc1)C(N)=O,45%,26.1%,28.6%
N#C/C(=C\c1ccc(O)cc1)C(=O)NCc1ccccn1,41.8%,18.9%,46.6%
N#C/C(=C\c1ccc(F)cc1)C(N)=O,16%,7.9%,22.5%
CC(=C\c1ccccc1)/C=C(\C#N)C(N)=O,34.6%,20.5%,30.2%
N#C/C(=C\c1ccc(N2CCCC2)cc1)C(N)=O,24.6%,17.7%,24.3%

Compound,inhibition (West Nile virus),inhibition (Prothrombin),inhibition (Dengue virus)
N#C/C(=C\c1cccs1)C(N)=O,23.9%,15.7%,28.4%
COc1cc(/C=C(\C#N)C(N)=O)ccc1O,42.9%,17.4%,43.2%
CN(C)c1ccc(/C=C/C=C(\C#N)C(=O)NC2CC2)cc1,17.1%,16.2%,10.3%
COC(=O)[C@H](CO)NC(=O)/C(C#N)=C/c1ccc(OC)cc1,21.1%,21.4%,20.3%
N#C/C(=C\c1ccc(Cl)cc1Cl)C(N)=O,10.7%,8.5%,14.7%
CN(C)c1ccc(CC(C#N)C(N)=O)cc1 (stereo not given),16.2%,inactive,7.1%
COc1ccc(/C=C(\C#N)C(N)=O)cc1,23.4%,16.7%,19.7%
N#C/C(=C\c1ccc(C(=O)N2CCOCC2)cc1)C(=O)NC1CC1,23%,9%,22.9%
CC(C)c1ccc(/C=C(\C#N)C(N)=O)cc1,24.6%,19.4%,23%
N#C/C(=C\c1ccc(Cl)s1)C(N)=O,23.8%,27.9%,22%
CN(C)c1ccc(C=C(C#N)C#N)cc1,8.8%,16.3%,8.7%
CCN(CC)C(=O)/C(C#N)=C/c1cc(O)c(O)c([N+](=O)[O-])c1,32.4%,21.9%,21%
N#C/C(=C\c1ccc(O)cc1)C(=O)NCC1CCCO1 (stereo not given),44.4%,16.8%,46.4%
N#C/C(=C\c1ccc(C(=O)O)cc1)C(N)=O,23.8%,13.2%,17.1%
COc1cc(/C=C(\C#N)C(N)=O)cc(OC)c1OC,19.3%,17.8%,15.6%
CN(C)c1ccc(/C=C(\C#N)C(N)=S)cc1,inactive,13.7%,inactive
N#C/C(=C\c1cccnc1)C(N)=O,inactive,inactive,inactive
N#C/C(C(N)=O)=C1\CCc2ccccc21,24.1%,10.3%,23.2%
N#C/C(=C\c1ccc(N2CCOCC2)s1)C(N)=O,29.1%,38.6%,23.2%
N#C/C(=C\c1c[nH]c2ccccc12)C(N)=O,33.4%,16.4%,23.7%
C/C(=C(\C#N)C(N)=O)c1ccccc1,18.4%,9.7%,9%
N#C/C(=C\c1cccc(O)c1)C(N)=O,18.1%,9.8%,15.7%
N#C/C(=C\c1ccc(O)cc1)C(=O)N1CCOCC1,49.9%,18%,32.2%
CN(C)c1ccc(/C=C(\C#N)C(=O)O)cc1,46.5%,13.3%,38.7%
CN1CCN(c2c(F)c(F)c(/C=C(\C#N)C(N)=O)c(F)c2F)CC1,31.9%,28.5%,19.2%
COc1cc(CC(C#N)C(N)=O)cc(OC)c1OC (stereo not given),inactive,inactive,inactive
CN1CCN(c2ccc(/C=C(\C#N)C(N)=O)cc2)CC1,40.9%,22%,32.3%
